# Results as given in ChEMBL document CHEMBL4425113, “Chromenopyrazole, a Versatile Cannabinoid Scaffold with in Vivo Activity in a Model of Multiple Sclerosis” (J Med Chem, 2016).
# Active and inactive are the calls of the source. The calls are words filed in the database; no cut-off is given here.
# What was measured:
# Cannabinoid receptor 2 [1] = target: T1, Cannabinoid receptor 2 (Homo sapiens, UniProt P34972); assay: Agonist activity at human CB2 receptor expressed in HEK293 cell membranes assessed as inhibition of forskolin-stimulated cAMP accumulation at 200 nM after 60 mins by HTRF assay; assay type: functional, cell-based
# Outline: (§1)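 HEK293 cells stably expressing hCB2, 5.000 cells/well, forskolin-stimulated; Lance-Ultra TR-FRET cAMP kit, 60 min room temperature with HTRF reagents; 665/620 nm ratio converted to cAMP via standard curve; forskolin level set to 100%.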
# Cannabinoid receptor 1 [2] = target: T2, Cannabinoid receptor 1 (Homo sapiens, UniProt P21554); assay: biochemical; assay type: cell-based, HEK293
# Homo sapiens [3] = species on record: Homo sapiens; assay: Selectivity ratio of Ki for human CB1 receptor to Ki for human CB2 receptor
# Outline: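 Membranes from cells transfected with hCB1 (8 μg/well; Tris 50 mM, MgCl2 5 mM, EDTA 2.5 mM, BSA 0.5 mg/mL, pH 7.4) or hCB2 (4 μg/well; EGTA 2.5 mM, BSA 1 mg/mL, pH 7.5); [3H]CP55940, 90 min at 30 °C. […] Nonspecific binding 10 μM WIN55212-2; GF/C filtration, scintillation; ≥3 experiments in triplicate.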
# Cannabinoid receptor 2 [4] = target: T1, Cannabinoid receptor 2; assay: Displacement of [3H]-CP55940 from human CB2 receptor expressed in HEK293 cell membranes after 90 mins by liquid scintillation counting method
# Cannabinoid receptor 2 [5] = target: T1, Cannabinoid receptor 2; assay: Agonist activity at human CB2 receptor expressed in HEK293 cell membranes assessed as induction of [35S]-GTPgammaS binding after 60 mins by liquid scintillation spectrometric method; assay type: functional
# Cannabinoid receptor 2 [6] = target: T1, Cannabinoid receptor 2; assay: Agonist activity at human CB2 receptor expressed in HEK293 cell membranes assessed as inhibition of forskolin-stimulated cAMP accumulation after 60 mins by HTRF assay; assay type: functional, cell-based
# Cannabinoid receptor 2 [7] = target: T1, Cannabinoid receptor 2; assay: Agonist activity at human CB2 receptor expressed in HEK293 cell membranes assessed as inhibition of forskolin-stimulated cAMP accumulation at 1 uM after 60 mins by HTRF assay; assay type: functional, cell-based; outline: as §1
# [8] = Binding affinity to PDEA modified AGP (unknown origin) at 40 uM by surface plasmon resonance method; assay type: ADME; settings: human, isolated protein
# Cannabinoid receptor 2 [9] = target: T1, Cannabinoid receptor 2; assay: Partial agonist activity at human CB2 receptor expressed in HEK293 cell membranes assessed as inhibition of forskolin-stimulated cAMP accumulation at 200 nM after 60 mins by HTRF assay; assay type: functional, cell-based; outline: as §1
# Cannabinoid receptor 2 [10] = target: T1, Cannabinoid receptor 2; assay: Partial agonist activity at human CB2 receptor expressed in HEK293 cell membranes assessed as inhibition of forskolin-stimulated cAMP accumulation at 1 uM after 60 mins by HTRF assay; assay type: functional, cell-based; outline: as §1
# Homo sapiens [11] = species on record: Homo sapiens; assay: Selectivity ratio of Ki for human CB2 receptor to Ki for human CB1 receptor
# Cannabinoid receptor 1 [12] = target: T2, Cannabinoid receptor 1; assay: Agonist activity at human CB1 receptor expressed in HEK293 cell membranes assessed as induction of [35S]-GTPgammaS binding after 60 mins by liquid scintillation spectrometric method; assay type: functional
# T1 sequence (P34972 whole entry): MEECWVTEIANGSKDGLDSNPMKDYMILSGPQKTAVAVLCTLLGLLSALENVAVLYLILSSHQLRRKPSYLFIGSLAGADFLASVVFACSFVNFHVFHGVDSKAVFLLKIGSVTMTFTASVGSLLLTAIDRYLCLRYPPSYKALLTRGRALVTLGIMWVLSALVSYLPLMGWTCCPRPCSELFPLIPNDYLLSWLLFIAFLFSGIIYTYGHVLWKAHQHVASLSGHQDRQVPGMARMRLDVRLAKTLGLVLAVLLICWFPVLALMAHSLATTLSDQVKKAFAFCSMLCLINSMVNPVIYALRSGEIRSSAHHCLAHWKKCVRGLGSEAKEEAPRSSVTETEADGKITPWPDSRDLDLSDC
# T2 sequence (P21554 whole entry): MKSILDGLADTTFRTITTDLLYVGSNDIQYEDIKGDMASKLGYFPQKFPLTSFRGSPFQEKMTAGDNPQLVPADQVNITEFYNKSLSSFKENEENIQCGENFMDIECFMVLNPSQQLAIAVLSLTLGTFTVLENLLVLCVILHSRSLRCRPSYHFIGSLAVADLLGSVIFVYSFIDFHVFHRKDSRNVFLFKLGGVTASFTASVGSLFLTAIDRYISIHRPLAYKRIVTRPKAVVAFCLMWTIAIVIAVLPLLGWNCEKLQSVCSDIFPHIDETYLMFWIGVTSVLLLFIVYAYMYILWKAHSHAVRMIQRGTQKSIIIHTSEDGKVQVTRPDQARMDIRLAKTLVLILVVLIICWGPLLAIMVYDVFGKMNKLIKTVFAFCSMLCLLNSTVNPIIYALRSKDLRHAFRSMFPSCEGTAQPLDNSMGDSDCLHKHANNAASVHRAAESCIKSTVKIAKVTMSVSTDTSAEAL
Structure (SMILES),Ki (Cannabinoid receptor 1 [2]),Ratio Ki (Homo sapiens [3]),Ki (Cannabinoid receptor 2 [4]),also measured
CCCCCCC(C)(C)c1cc(OCCCO)c2c(c1)OC(C)(C)c1cnoc1-2,333 nM,5.1,65.5 nM,inhibition (Cannabinoid receptor 2 [1]): Active; Emax (Cannabinoid receptor 2 [5]): 96%; Emax (Cannabinoid receptor 2 [6]): 91%; IC50 (Cannabinoid receptor 2 [6]): 14 nM; inhibition (Cannabinoid receptor 2 [7]): Active
CCCCCCC(C)(C)c1cc(OC)c2c(c1)OC(C)(C)c1cn[nH]c1-2,272 nM,3.1,87.1 nM,PB [8]: Active
CCCCCCC(C)(C)c1cc(OC)c2c(c1)OC(C)(C)c1cnn(-c3ccc(Cl)c(Cl)c3)c1-2,2320 nM,–,2260 nM,–
CCCCCCC(C)(C)c1cc(OCC)c2c(c1)OC(C)(C)c1cnn(-c3ccc(Cl)c(Cl)c3)c1-2,> 40000 nM,> 11.3,3540 nM,–
CCCCCCC(C)(C)c1cc(O)c2c(c1)OC(C)(C)c1cnn(C3CCCCC3)c1-2,1140 nM,21.5,53.7 nM,PB [8]: Active
CCCCCCC(C)(C)c1cc(OC)c2c(c1)OC(C)(C)c1cnn(CC)c1-2,5040 nM,31.6,159 nM,inhibition (Cannabinoid receptor 2 [9]): Active; inhibition (Cannabinoid receptor 2 [10]): Active
CCCCCCC(C)(C)c1cc(OCCCO)c2c(c1)OC(C)(C)c1cn(C)nc1-2,> 40000 nM,> 110,364 nM,–
CCCCCCC(C)(C)c1cc(O)c2c(c1)OC(C)(C)c1cn(CO)nc1-2,218 nM,3.7,59.4 nM,–
CCCCCCC(C)(C)c1cc(OCCCO)c2c(c1)OC(C)(C)c1cnn(-c3ccc(Cl)c(Cl)c3)c1-2,> 40000 nM,–,> 40000 nM,–
CCCCCCC(C)(C)c1cc2c(c3c1CCCO3)-c1nn(CC)cc1C(C)(C)O2,> 40000 nM,> 330,122 nM,inhibition (Cannabinoid receptor 2 [1]): Active; Emax (Cannabinoid receptor 2 [6]): 98%; IC50 (Cannabinoid receptor 2 [6]): 25.5 nM; inhibition (Cannabinoid receptor 2 [7]): Active
CCCCCCC(C)(C)c1cc(OCc2ccccc2)c2c(c1)OC(C)(C)c1cnn(-c3ccc(Cl)cc3Cl)c1-2,> 40000 nM,–,> 40000 nM,–
CCCCCCC(C)(C)c1cc(O)c2c(c1)OC(C)(C)c1cnn(-c3cccc(OC)c3)c1-2,6440 nM,11.5,562 nM,–
C=C(C)[C@@H]1CCC(C)=C[C@H]1c1c(O)cc(CCCCC)cc1O [CANNABIDIOL],–,–,–,PB [8]: Active
CCCCCCC(C)(C)c1cc(O)c2c(c1)OC(C)(C)c1cn[nH]c1-2,–,–,–,Ki (Cannabinoid receptor 1 [2]; hek293): 28.5 nM; Ratio Ki (Homo sapiens [11]): > 1400
CCCCCCC(C)(C)c1cc(O)c2c(c1)OC(C)(C)c1cn(CC)nc1-2,–,–,–,Ki (Cannabinoid receptor 1 [2]; hek293): 18.6 nM; Ratio Ki (Homo sapiens [11]): > 2000
CCCCCCC(C)(C)c1cc(O)c2c(c1)OC(C)(C)c1cnn(-c3ccc(Cl)cc3Cl)c1-2,–,–,–,Ki (Cannabinoid receptor 1 [2]; hek293): 5.2 nM; Ratio Ki (Homo sapiens [11]): > 7500
CCCCC/C=C\C/C=C\C/C=C\C/C=C\CCCC(=O)OC(CO)CO [2-ARACHIDONOYLGLYCEROL],–,–,–,PB [8]: Active
CCCCC/C=C\C/C=C\C/C=C\C/C=C\CCCC(=O)NCCO [ANANDAMIDE],–,–,–,PB [8]: Active
CCCCCCC(C)(C)c1cc(OCCO)c2c(c1)OC(C)(C)c1cn(CC)nc1-2,6510 nM,31,211 nM,PB [8]: Active
CCCCCCC(C)(C)c1cc(O)c2c(c1)OC(C)(C)c1cnn(CCO)c1-2,19.1 nM,–,366 nM,Ratio Ki (Homo sapiens [11]): 19.1

Structure (SMILES),Ki (Cannabinoid receptor 1 [2]),Ratio Ki (Homo sapiens [3]),Ki (Cannabinoid receptor 2 [4]),also measured
CCCCCCC(C)(C)c1cc(OCc2ccccc2)c2c(c1)OC(C)(C)c1cn(CC)nc1-2,671 nM,3.1,212 nM,–
CCCCCCC(C)(C)c1cc(OC)c([C@H]2C=C(CO)[C@@H]3C[C@H]2C3(C)C)c(OC)c1,–,–,–,Emax (Cannabinoid receptor 2 [5]): 91%
CCCCCCC(C)(C)c1cc(OCc2ccccc2)c2c(c1)OC(C)(C)c1cn(C)nc1-2,702 nM,3.3,209 nM,–
CCCCCCC(C)(C)c1cc2c(c3c1CCCO3)-c1c(cnn1CC)C(C)(C)O2,> 10000 nM,> 17.7,564 nM,PB [8]: Active
CCCCCCC(C)(C)c1cc(O)c2c(c1)OC(C)(C)c1cnn(CC)c1-2,–,–,–,Ki (Cannabinoid receptor 1 [2]; hek293): 4.5 nM; Ratio Ki (Homo sapiens [11]): > 8000
CCCCCCC(C)(C)c1cc(OCCCO)c2c(c1)OC(C)(C)c1cnn(CC)c1-2,1610 nM,3.6,440 nM,–
CCCCCCC(C)(C)c1cc(OC)c2c(c1)OC(C)(C)c1cnn(-c3ccc(Cl)cc3Cl)c1-2,1690 nM,–,1490 nM,–
CCCCCCC(C)(C)c1cc(OCCO)c2c(c1)OC(C)(C)c1cn[nH]c1-2,64.8 nM,18,3.6 nM,inhibition (Cannabinoid receptor 2 [1]): Active; Emax (Cannabinoid receptor 2 [5]): 110%; Emax (Cannabinoid receptor 2 [6]): 95%; IC50 (Cannabinoid receptor 2 [6]): 21.6 nM; inhibition (Cannabinoid receptor 2 [7]): Active
CCCCCCC(C)(C)c1cc(OCCCBr)c2c(c1)OC(C)(C)c1cn(CC)nc1-2,657 nM,7.5,87.1 nM,–
CCCCCCC(C)(C)c1cc(OC)c2c(c1)OC(C)(C)c1cn(CC)nc1-2,2930 nM,31.8,92.6 nM,inhibition (Cannabinoid receptor 2 [9]): Active; inhibition (Cannabinoid receptor 2 [10]): Active; PB [8]: Active
CCCCCCC(C)(C)c1cc(O)c2c(c1)OC(C)(C)c1cn(CCO)nc1-2,54.4 nM,1.4,39.6 nM,EC50 (Cannabinoid receptor 1 [12]): 299 nM
CCCCCCC(C)(C)c1cc(OCc2ccccc2)c2c(c1)OC(C)(C)c1cnn(CC)c1-2,614 nM,2,296 nM,–
CCCCCCC(C)(C)c1cc(O)c2c(c1)OC(C)(C)c1cn(C)nc1-2,–,–,–,Ki (Cannabinoid receptor 1 [2]; hek293): 14.2 nM; Ratio Ki (Homo sapiens [11]): > 2500
CCCCCCC(C)(C)c1cc(OCCCO)c2c(c1)OC(C)(C)c1cn[nH]c1-2,450 nM,17.3,26 nM,inhibition (Cannabinoid receptor 2 [9]): Active; inhibition (Cannabinoid receptor 2 [10]): Active; PB [8]: Active
CCCCCCC(C)(C)c1cc(OCCCBr)c2c(c1)OC(C)(C)c1cn(C)nc1-2,1480 nM,19.1,77.3 nM,inhibition (Cannabinoid receptor 2 [9]): Active; inhibition (Cannabinoid receptor 2 [10]): Active; PB [8]: Active
CCCCCCC(C)(C)c1cc(OCCCO)c2c(c1)OC(C)(C)c1cnn(-c3ccc(Cl)cc3Cl)c1-2,> 40000 nM,–,> 40000 nM,–
CCCCCCC(C)(C)c1cc(O)c2c(c1)OC(C)(C)c1cnn(-c3cc(F)cc(F)c3)c1-2,> 40000 nM,–,> 40000 nM,–
CCCC(C)(C)c1ccc2c(c1)OC(C)(C)[C@@H]1CC=C(C)C[C@@H]21,–,–,–,Emax (Cannabinoid receptor 2 [6]): 98%; IC50 (Cannabinoid receptor 2 [6]): 81.8 nM
CCCCCCC(C)(C)c1cc(OCc2ccccc2)c2c(c1)OC(C)(C)c1cnn(-c3ccc(Cl)c(Cl)c3)c1-2,> 40000 nM,> 10.7,3740 nM,–
CCCCCCC(C)(C)c1cc(O)c2c(c1)OC(C)(C)c1cnn(-c3ccc(Cl)c(Cl)c3)c1-2,–,1.9,–,Ki (Cannabinoid receptor 1 [2]; hek293): 514 nM; Ki (Cannabinoid receptor 2 [4]; hek293): 270 nM
